In ChEMBL document CHEMBL4330057, “Second generation of diazachrysenes: Protection of Ebola virus infected mice and mechanism of action” (Eur J Med Chem, 2019):
Activity calls are given as the source filed them. The calls are words filed in the database; no cut-off is given here.

Tests used:
[1] = Toxicity in 6 hrs post fertilized zebrafish embryo assessed as teratogenic effect by measuring liver morphology and color up to 50 uM up to 120 hrs post fertilization by inverted microscopic method; type: tissue-based, Danio rerio; conditions: in vivo
[2] = Toxicity in 6 hrs post fertilized zebrafish embryo assessed as teratogenic effect by measuring yolk absorption up to 50 uM up to 120 hrs post fertilization by inverted microscopic method; parameters: species or system Danio rerio; conditions: in vivo
HeLa [3] = test: Induction of lysosomotropism in human HeLa cells infected with Ebolavirus assessed as increase in lysosome concentration in juxtanuclear region at 10 uM for 2 hrs by acridine orange staining based assay; type: functional, cell-based
Method in brief: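 HeLa cells were pretreated with compound for 2 h, then given acridine orange for 30 min and washed. Red AO fluorescence in acidic compartments was imaged, and total intensity and average area were scored by high-content imaging. Eight wells per point, about 3000 cells/well, mean ± SD, representative of three independent experiments.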

[4] = biological target: Cathepsin B (Homo sapiens) (UniProt P07858); test: Inhibition of cathepsin B activity in human HeLa cells at 10 uM after 12 hrs by magic red substrate based fluorescence assay; type: cell-based
Method in brief: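 HeLa cells were exposed to compound for 12 h, then given the Magic Red cathepsin B peptide reporter, washed, and imaged at Ex/Em 590/630. Total intensity and average area of red fluorescence were scored by high-content analysis. Eight wells per point, about 3000 cells/well, mean ± SD, three independent experiments.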

[5] = Myelotoxicity in 6 hrs post fertilized transgenic mpx:GFP zebrafish embryo assessed as reduction in neutrophil occurrence at >= 80 uM measured at 72 hrs hrs post fertilization by fluorescence assay; parameters: species or system Danio rerio
HeLa [6] = test: Induction of lysosomotropism in human HeLa cells infected with Ebolavirus assessed as increase in fluorescence intensity of acid compartments at 10 uM for 1 hr by Lysosensor DND189 staining based assay; type: functional, cell-based
Method in brief: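 HeLa cells were pretreated 1 h with compound (Bafilomycin A1 at 0.01 μM as acidification control), then stained with LysoSensor DND 189 for 10 min and washed. Live imaging at Ex/Em 443/505 nm. Fluorescence intensity per area was quantified by image analysis. Eight wells per point, about 3000 cells/well, mean ± SD, three independent experiments.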

[7] = Toxicity in 6 hrs post fertilized zebrafish embryo assessed as teratogenic effect by measuring growth retardation up to 50 uM up to 120 hrs post fertilization by inverted microscopic method; parameters: species or system Danio rerio; conditions: in vivo
[8] = Toxicity in 6 hrs post fertilized zebrafish embryo assessed as teratogenic effect by measuring scoliosis up to 50 uM up to 120 hrs post fertilization by inverted microscopic method; parameters: species or system Danio rerio; conditions: in vivo
Zaire ebolavirus = test: Antiviral activity against VSV pseudotyped Ebolavirus Mayinga expressing GFP infected in human HeLa cells assessed as inhibition of viral infection at 10 uM pre-incubated for 2 hrs followed by viral infection and measured after 8 hrs by cell mask deep red staining based assay; type: functional, organism-based; conditions: 1976
Method in brief: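 HeLa cells pretreated 2 h with compound, then infected with rVSV-EBOV-GP-GFP (8 h) or VSV-GFP (6 h), and stained with Cell Mask Deep Red. Relative inhibition = 1 minus (% GFP-expressing cells normalised to mock). Mean ± SD of three replicates, representative of three independent experiments.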

[9] = Toxicity in 6 hrs post fertilized zebrafish embryo assessed as teratogenic effect by measuring malformation of tail up to 50 uM up to 120 hrs post fertilization by inverted microscopic method; type: tissue-based, Danio rerio; conditions: in vivo
[10] = Hepatotoxicity in 6 hrs post fertilized transgenic l-fabp:EGFP zebrafish embryo assessed as change in liver area index up to 30 uM up to 120 hrs post fertilization by fluorescence assay; type: toxicity, Danio rerio; conditions: in vivo
Method in brief: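 Tg(l-fabp:EGFP) zebrafish embryos exposed from 6 hpf. At 120 hpf, liver area index (liver area/lateral body area) and liver fluorescence assessed by in vivo imaging.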

[11] = Hepatotoxicity in 72 hrs post fertilized transgenic l-fabp:EGFP zebrafish embryo assessed as change in liver fluorescence up to 80 uM up to 120 hrs post fertilization by fluorescence assay; type: toxicity, Danio rerio; conditions: in vivo
Method in brief: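 Transgenic Tg(l-fabp:EGFP) zebrafish with fluorescent liver, exposed to compound added at 72 hpf. Liver imaged in vivo at 120 hpf. Read-outs were liver fluorescence and liver area index (liver area divided by lateral body area).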

[12] = Toxicity in 6 hrs post fertilized zebrafish embryo assessed as teratogenic effect by measuring malformation of notochord up to 50 uM up to 120 hrs post fertilization by inverted microscopic method; type: tissue-based, Danio rerio; conditions: in vivo
[13] = Toxicity in 6 hrs post fertilized zebrafish embryo assessed as tail detachment up to 50 uM up to 120 hrs post fertilization by inverted microscopic method; parameters: species or system Danio rerio; conditions: in vivo
[14] = Toxicity in 6 hrs post fertilized zebrafish embryo assessed as teratogenic effect by measuring effect on heart beat frequency up to 50 uM up to 120 hrs post fertilization by inverted microscopic method; parameters: species or system Danio rerio; conditions: in vivo
Ebolavirus = test: Antiviral activity against Ebolavirus H. sapiens-wt/1995/Kikwit-9510621 infected in African green monkey Vero cells assessed as inhibition of viral infection pretreated for 2 hrs followed by viral infection and measured after 48 hrs by EboV GP immunostaining based high content imaging analysis; type: functional, organism-based; conditions: Orthoebolavirus, H. sapiens-wt/1995/Kikwit-9510621, Vero
[15] = Toxicity in 6 hrs post fertilized zebrafish embryo assessed as teratogenic effect by measuring malformation of sacculi/otoliths up to 50 uM up to 120 hrs post fertilization by inverted microscopic method; parameters: species or system Danio rerio; conditions: in vivo
HeLa [16] = test: Inhibition of lysosome fusion with autophagosome in human HeLa cells harboring GFP-LC3 assessed as increase in GFP-LC3-2 clustering at <50 uM after 6 hrs by Western blot analysis; type: functional, subcellular
Method in brief: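 HeLa cells were exposed to compound for 6 h, then lysed and analysed by Western blot.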

[17] = Toxicity in 6 hrs post fertilized zebrafish embryo assessed as teratogenic effect by measuring effect on blood circulation up to 50 uM up to 120 hrs post fertilization by inverted microscopic method; parameters: species or system Danio rerio; conditions: in vivo
[18] = Toxicity in 6 hrs post fertilized zebrafish embryo assessed as teratogenic effect by measuring malformation of head up to 50 uM up to 120 hrs post fertilization by inverted microscopic method; type: tissue-based, Danio rerio; conditions: in vivo
[19] = Toxicity in 6 hrs post fertilized zebrafish embryo assessed as teratogenic effect by measuring yolk edema up to 50 uM up to 120 hrs post fertilization by inverted microscopic method; parameters: species or system Danio rerio; conditions: in vivo
[20] = Toxicity in 6 hrs post fertilized zebrafish embryo assessed as teratogenic effect by measuring malformation of eyes up to 50 uM up to 120 hrs post fertilization by inverted microscopic method; parameters: species or system Danio rerio; conditions: in vivo
[21] = Toxicity in 6 hrs post fertilized zebrafish embryo assessed as teratogenic effect by measuring pericardial edema up to 50 uM up to 120 hrs post fertilization by inverted microscopic method; parameters: species or system Danio rerio; conditions: in vivo

CCN(CC)CCCC(C)Nc1ccnc2cc(Cl)ccc12 (stereo not drawn) [CHLOROQUINE]
Activity [1]: Non-Toxic
Activity [2]: Non-Toxic
Activity (HeLa [3]): Active
inhibition [4]: inactive
Activity [5]: Toxic
Activity (HeLa [6]): inactive
Activity [7]: Non-Toxic
Activity [8]: Non-Toxic
Activity (Zaire ebolavirus): Active
Activity [9]: Non-Toxic
Activity [10]: Toxic
Activity [11]: Toxic
Activity [12]: Non-Toxic
Activity [13]: Non-Toxic
Activity [14]: Non-Toxic
EC50 (Ebolavirus): 16 µM
Activity [15]: Non-Toxic
inhibition (HeLa [16]): inactive
Activity [17]: Non-Toxic
Activity [18]: Non-Toxic
Activity [19]: Non-Toxic
Activity [20]: Non-Toxic
Activity [21]: Non-Toxic
